Data reported in article PMC4165341 (ACS nano, 2011).

What was measured:
[1] = biological target: T1, mOR174-9 (mOR-EG), His-tagged, nanotube device (Mus musculus, UniProt Q920P2); test: carbon nanotube transistor current change; format: binding; conditions: digitonin micelle device; eugenol vapor in N2, 50% RH (2 ppm in Figure 2)
T1 sequence (Q920P2 1-313): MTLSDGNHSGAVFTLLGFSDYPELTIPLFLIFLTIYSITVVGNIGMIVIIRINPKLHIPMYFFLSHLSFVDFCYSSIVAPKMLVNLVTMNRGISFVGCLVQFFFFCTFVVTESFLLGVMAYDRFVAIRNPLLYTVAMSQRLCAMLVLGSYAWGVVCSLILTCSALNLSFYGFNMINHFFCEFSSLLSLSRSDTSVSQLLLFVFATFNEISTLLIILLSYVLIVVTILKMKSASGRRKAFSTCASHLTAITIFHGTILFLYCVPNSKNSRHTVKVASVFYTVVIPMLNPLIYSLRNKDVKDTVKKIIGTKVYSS
How it was run: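 Receptor solubilised from crude plasma membranes in 6.76 mM digitonin, captured on Ni-magnetic beads (1 h, 4 °C), eluted in 4.88 mM digitonin/acetate pH 4.0, readjusted to pH 8.0, used immediately. Back-gated nanotube transistors (on/off >1000) treated with 11.3 mM NTA-NH2 (2 h), then 11.3 mM NiCl2; receptor deposited 30 min, room temperature. Current recorded under computer-controlled humidity, temperature and vapor flow.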

[2] = biological target: T2, mOR256-17, His-tagged, nanotube device (Mus musculus, UniProt P23275); test: carbon nanotube transistor current change; format: binding; conditions: odorant vapor in N2, 50% RH, concentration not given
T2 sequence (P23275 1-312): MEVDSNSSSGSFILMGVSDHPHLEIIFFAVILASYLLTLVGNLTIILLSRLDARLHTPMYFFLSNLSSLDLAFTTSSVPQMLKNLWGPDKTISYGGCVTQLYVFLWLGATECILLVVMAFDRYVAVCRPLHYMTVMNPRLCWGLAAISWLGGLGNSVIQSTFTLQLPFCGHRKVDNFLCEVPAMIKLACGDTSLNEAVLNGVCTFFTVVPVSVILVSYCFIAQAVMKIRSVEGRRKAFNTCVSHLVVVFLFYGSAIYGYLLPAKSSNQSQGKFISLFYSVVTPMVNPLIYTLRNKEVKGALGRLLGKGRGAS

C=CCc1ccc(O)c(OC)c1 [eugenol]
mOR 174-9 / micelle nanotube [1]: +20.9±4.6% | mOR 256-17 / nanodisc nanotube [2]: +33.6±8.3%
